Laboratory results from ChEMBL document CHEMBL1240400, “Comparative in vitro activities of nemonoxacin (TG-873870), a novel nonfluorinated quinolone, and other quinolones against clinical isolates” (2010).

Experiments:
Assay type in all cases: functional
Streptococcus pneumoniae [1] = test: Antibacterial activity against Levofloxacin resistant Streptococcus pneumoniae by broth dilution method
Summary of the method: (§1)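 Streptococcus pneumoniae clinical isolates tested by CLSI broth microdilution. A 0.5 McFarland suspension was diluted into Mueller-Hinton broth with 3% lysed horse blood, then tested against serial drug dilutions. Plates were incubated overnight at 35°C in ambient air, and the MIC was read as the lowest inhibitory concentration. Quality control strains were included in each run.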

Klebsiella pneumoniae = test: Antibacterial activity against Klebsiella pneumoniae by broth dilution method
Summary of the method: (§2)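 Broth microdilution per CLSI in panels spanning a dilution range of each agent. Cation-adjusted Mueller-Hinton broth, final inoculum 5 × 10^5 CFU/ml from a 0.5 McFarland suspension. Incubated overnight at 35°C in ambient air, with quality control strains in each run. MIC reported; values at or below the lowest concentration tested are given as that concentration.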

Staphylococcus aureus [2] = test: Antibacterial activity against ciprofloxacin susceptible and methicillin resistant Staphylococcus aureus by broth dilution method
Summary of the method: (§3)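 Clinical isolates tested by CLSI broth microdilution in panels holding serial twofold drug dilutions in cation-adjusted Mueller-Hinton broth. Final inoculum 5 × 10^5 CFU/ml was made from a 0.5 McFarland suspension. Plates were incubated overnight at 35°C in ambient air, and the MIC was read as the lowest concentration inhibiting growth. Quality control strains were included in each run.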

Enterococcus faecium [3] = test: Antibacterial activity against vancomycin resistant Enterococcus faecium by broth dilution method; summary of the method: as §3
Haemophilus influenzae = test: Antibacterial activity against Haemophilus influenzae by broth dilution method
Summary of the method: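 Broth microdilution per CLSI using Haemophilus Test Medium broth, seeded from a 0.5 McFarland suspension. Incubated overnight at 35°C in ambient air, with quality control strains in each run. MIC read against a tested dilution range; values at the low limit are given as the lowest concentration.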

Proteus mirabilis = test: Antibacterial activity against Proteus mirabilis by broth dilution method
Enterococcus faecium [4] = test: Antibacterial activity against Enterococcus faecium by broth dilution method; summary of the method: as §3
Enterococcus faecalis [5] = test: Antibacterial activity against vancomycin resistant Enterococcus faecalis by broth dilution method
Pseudomonas aeruginosa = test: Antibacterial activity against Pseudomonas aeruginosa by broth dilution method
Streptococcus agalactiae = test: Antibacterial activity against Streptococcus agalactiae by broth dilution method
Summary of the method: (§4)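 Streptococci were tested by CLSI broth microdilution in Mueller-Hinton broth with 3% lysed horse blood, seeded from a 0.5 McFarland suspension. Incubated overnight at 35°C in ambient air, with quality control strains in each run. MIC taken over a per-agent dilution range.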

Escherichia coli [6] = test: Antibacterial activity against ciprofloxacin resistant Escherichia coli by broth dilution method; summary of the method: as §3
Neisseria gonorrhoeae [7] = test: Antibacterial activity against levofloxacin resistant Neisseria gonorrhoeae isolates by broth dilution method
Summary of the method: (§5)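 Neisseria gonorrhoeae clinical isolates tested by CLSI broth microdilution in Mueller-Hinton broth with 3% lysed horse blood, inoculated from a 0.5 McFarland suspension. Plates were incubated overnight at 35°C in 5% CO2, and the MIC was read as the lowest inhibitory concentration. Quality control strains were included in each run.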

Escherichia coli [8] = test: Antibacterial activity against ciprofloxacin susceptible Escherichia coli by broth dilution method; summary of the method: as §2
Enterobacter cloacae = test: Antibacterial activity against Enterobacter cloacae by broth dilution method
Neisseria gonorrhoeae [9] = test: Antibacterial activity against ciprofloxacin resistant Neisseria gonorrhoeae isolates by broth dilution method; summary of the method: as §5
Citrobacter freundii = test: Antibacterial activity against Citrobacter freundii by broth dilution method; summary of the method: as §2
Staphylococcus aureus [10] = test: Antibacterial activity against methicillin susceptible Staphylococcus aureus by broth dilution method
[11] = tested on: Staphylococcus epidermidis; test: Antibacterial activity against methicillin resistant coagulase negative Staphylococcus epidermidis by broth dilution method
Staphylococcus = test: Antibacterial activity against methicillin resistant coagulase negative Staphylococcus by broth dilution method
Acinetobacter baumannii = test: Antibacterial activity against Acinetobacter baumannii by broth dilution method; summary of the method: as §2
Streptococcus pyogenes = test: Antibacterial activity against Streptococcus pyogenes by broth dilution method; summary of the method: as §4
Neisseria gonorrhoeae [12] = test: Antibacterial activity against moxifloxacin resistant Neisseria gonorrhoeae isolates by broth dilution method; summary of the method: as §5
Staphylococcus aureus [13] = test: Antibacterial activity against ciprofloxacin and methicillin resistant Staphylococcus aureus by broth dilution method; summary of the method: as §3
Streptococcus pneumoniae [14] = test: Antibacterial activity against Levofloxacin susceptible Streptococcus pneumoniae by broth dilution method; summary of the method: as §1
Enterococcus faecalis [15] = test: Antibacterial activity against Enterococcus faecalis by broth dilution method
Streptococcus viridans = test: Antibacterial activity against Streptococcus viridans by broth dilution method; summary of the method: as §4

**Q.** What does the source list for `COc1c(N2C[C@@H](C)C[C@H](N)C2)ccc2c(=O)c(C(=O)O)cn(C3CC3)c12.O=C(O)CC(O)C(=O)O` [NEMONOXACIN MALIC ACID]?
**A.** MIC50 (Streptococcus pneumoniae [1]): 1 µg/mL; MIC90 (Streptococcus pneumoniae [1]): 2 µg/mL; MIC50 (Klebsiella pneumoniae): 4 µg/mL; MIC90 (Klebsiella pneumoniae): > 16 µg/mL; MIC50 (Staphylococcus aureus [2]): 0.03 µg/mL; MIC90 (Staphylococcus aureus [2]): 0.06 µg/mL; MIC50 (Enterococcus faecium [3]): 4 µg/mL; MIC90 (Enterococcus faecium [3]): 8 µg/mL; MIC50 (Haemophilus influenzae): 0.12 µg/mL; MIC90 (Haemophilus influenzae): 4 µg/mL; MIC50 (Proteus mirabilis): 8 µg/mL; MIC90 (Proteus mirabilis): > 16 µg/mL; MIC50 (Enterococcus faecium [4]): 4 µg/mL; MIC90 (Enterococcus faecium [4]): 8 µg/mL; MIC50 (Enterococcus faecalis [5]): 0.25 µg/mL; MIC90 (Enterococcus faecalis [5]): 4 µg/mL; MIC50 (Pseudomonas aeruginosa): 16 µg/mL; MIC90 (Pseudomonas aeruginosa): > 16 µg/mL; MIC (Streptococcus agalactiae): 0.12 µg/mL; MIC50 (Streptococcus agalactiae): 0.12 µg/mL; MIC90 (Streptococcus agalactiae): 0.25 µg/mL; MIC50 (Escherichia coli [6]): > 16 µg/mL; MIC90 (Escherichia coli [6]): > 16 µg/mL; MIC (Neisseria gonorrhoeae [7]): 0.25 µg/mL; MIC50 (Escherichia coli [8]): 1 µg/mL; MIC90 (Escherichia coli [8]): 2 µg/mL; MIC50 (Enterobacter cloacae): 4 µg/mL; MIC90 (Enterobacter cloacae): > 16 µg/mL; MIC (Neisseria gonorrhoeae [9]): 0.25 µg/mL; MIC50 (Citrobacter freundii): 0.5 µg/mL; MIC90 (Citrobacter freundii): 4 µg/mL; MIC50 (Staphylococcus aureus [10]): 0.03 µg/mL; MIC90 (Staphylococcus aureus [10]): 0.12 µg/mL; MIC50 [11]: 0.12 µg/mL; MIC90 [11]: 0.5 µg/mL; MIC50 (Staphylococcus): 0.12 µg/mL; MIC90 (Staphylococcus): 0.5 µg/mL; MIC50 (Acinetobacter baumannii): 4 µg/mL; MIC90 (Acinetobacter baumannii): > 16 µg/mL; MIC50 (Streptococcus pyogenes): 0.12 µg/mL; MIC90 (Streptococcus pyogenes): 0.12 µg/mL; MIC (Neisseria gonorrhoeae [12]): 0.25 µg/mL; MIC50 (Staphylococcus aureus [13]): 1 µg/mL; MIC90 (Staphylococcus aureus [13]): 1 µg/mL; MIC50 (Streptococcus pneumoniae [14]): 0.12 µg/mL; MIC90 (Streptococcus pneumoniae [14]): 0.12 µg/mL; MIC50 (Enterococcus faecalis [15]): 0.25 µg/mL; MIC90 (Enterococcus faecalis [15]): 4 µg/mL; MIC50 (Streptococcus viridans): 0.12 µg/mL; MIC90 (Streptococcus viridans): 0.25 µg/mL
